For experiment [1], the target named is T1, Ectonucleotide pyrophosphatase/phosphodiesterase family member 1 (Homo sapiens) (UniProt P22413).
T1 sequence (whole entry): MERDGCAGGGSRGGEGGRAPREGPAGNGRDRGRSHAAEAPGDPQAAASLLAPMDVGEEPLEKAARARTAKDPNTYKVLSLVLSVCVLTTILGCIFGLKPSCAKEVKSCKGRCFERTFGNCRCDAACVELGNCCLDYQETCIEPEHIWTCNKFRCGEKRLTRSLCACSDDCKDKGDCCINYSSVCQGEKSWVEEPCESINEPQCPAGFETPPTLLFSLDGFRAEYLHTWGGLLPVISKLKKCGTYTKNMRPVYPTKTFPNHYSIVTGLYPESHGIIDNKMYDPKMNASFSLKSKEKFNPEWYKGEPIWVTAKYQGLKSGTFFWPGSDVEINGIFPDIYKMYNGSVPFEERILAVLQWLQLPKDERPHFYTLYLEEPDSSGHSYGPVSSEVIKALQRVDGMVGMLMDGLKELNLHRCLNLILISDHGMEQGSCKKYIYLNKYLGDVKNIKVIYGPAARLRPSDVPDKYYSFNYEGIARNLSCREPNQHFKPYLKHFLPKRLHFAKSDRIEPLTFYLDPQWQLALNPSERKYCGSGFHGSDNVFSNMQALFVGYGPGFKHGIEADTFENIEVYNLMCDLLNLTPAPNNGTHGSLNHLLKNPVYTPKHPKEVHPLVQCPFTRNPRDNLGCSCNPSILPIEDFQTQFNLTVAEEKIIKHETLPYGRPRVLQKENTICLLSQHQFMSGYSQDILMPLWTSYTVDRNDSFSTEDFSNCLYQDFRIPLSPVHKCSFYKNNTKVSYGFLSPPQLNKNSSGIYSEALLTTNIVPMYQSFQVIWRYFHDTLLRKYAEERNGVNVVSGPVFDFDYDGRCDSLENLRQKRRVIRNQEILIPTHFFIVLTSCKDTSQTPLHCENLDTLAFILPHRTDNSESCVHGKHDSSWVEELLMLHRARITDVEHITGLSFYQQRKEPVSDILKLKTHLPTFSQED
Description: Inhibition of human NPP1 expressed in COS7 cells assessed as production of p-nitrophenol using pnp-TMP as the substrate preincubated at 100 uM for 3 mins before substrate addition measured after 15 mins […]. To be noted: COS-7. It counts as cell-based. The essentials: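 Crude extracts of COS-7 cells transiently transfected with human NPP1 or NPP3, preincubated 3 min at 37 °C in 1 mM CaCl2, 140 mM NaCl, 5 mM KCl, 50 mM Tris pH 8.5 with analogue at 100 μM. Reaction started with 100 μM pnp-TMP; p-nitrophenol at 410 nm after 15 min. Activity without analogue set as 100%. Mean ± SD of 3−6 experiments in triplicate.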

For experiment [2], the target named is T2, Ectonucleotide pyrophosphatase/phosphodiesterase family member 3 (Homo sapiens) (UniProt O14638).
T2 sequence (whole entry): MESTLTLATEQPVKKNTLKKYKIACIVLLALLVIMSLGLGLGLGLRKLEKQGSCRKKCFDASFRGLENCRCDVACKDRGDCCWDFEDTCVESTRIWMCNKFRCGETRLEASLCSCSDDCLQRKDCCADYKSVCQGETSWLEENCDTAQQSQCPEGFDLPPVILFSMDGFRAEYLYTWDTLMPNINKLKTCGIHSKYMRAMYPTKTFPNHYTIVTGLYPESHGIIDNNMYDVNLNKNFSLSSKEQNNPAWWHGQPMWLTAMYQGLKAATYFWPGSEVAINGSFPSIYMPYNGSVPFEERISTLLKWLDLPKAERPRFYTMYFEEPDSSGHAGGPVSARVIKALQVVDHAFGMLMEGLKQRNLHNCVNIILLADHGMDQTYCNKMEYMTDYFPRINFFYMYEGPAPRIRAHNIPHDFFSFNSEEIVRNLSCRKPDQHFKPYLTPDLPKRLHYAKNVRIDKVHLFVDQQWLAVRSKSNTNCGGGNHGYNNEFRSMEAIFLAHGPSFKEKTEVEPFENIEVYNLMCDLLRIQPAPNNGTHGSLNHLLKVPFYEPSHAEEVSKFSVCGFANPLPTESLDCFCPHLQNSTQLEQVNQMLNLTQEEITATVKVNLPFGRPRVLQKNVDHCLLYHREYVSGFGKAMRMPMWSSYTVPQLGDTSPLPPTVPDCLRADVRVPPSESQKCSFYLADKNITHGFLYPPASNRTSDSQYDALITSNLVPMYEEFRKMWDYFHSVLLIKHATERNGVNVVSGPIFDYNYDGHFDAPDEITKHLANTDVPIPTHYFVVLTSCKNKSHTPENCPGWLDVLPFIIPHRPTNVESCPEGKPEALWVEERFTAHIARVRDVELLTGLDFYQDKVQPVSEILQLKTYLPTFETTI
Description: Inhibition of NPP3 in human HTB-85 cells assessed as production of p-nitrophenol using pnp-TMP at 100 uM measured after 20 mins by spectrophotometry. It counts as cell-based. The essentials:
(§1)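 Intact osteocarcinoma HTB85 (SaOS-2) cells in 24-well plates, 0.5 mL incubation mixture, analogue and pnp-TMP each at 100 μM. After 20 min an aliquot was read for p-nitrophenol at 410 nm. Substrate alone set as 100%. Mean ± SD of three experiments in triplicate.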

In experiment [3] the target is T3, Ectonucleotide pyrophosphatase/phosphodiesterase family member 1 (Homo sapiens, UniProt P22413).
T3 sequence (P22413 whole entry): T1 sequence (whole entry)
Nature of the experiment: Mixed type inhibition of human NPP1 expressed in COS7 cells assessed as production of p-nitrophenol using pnp-TMP as the substrate preincubated for 3 mins before substrate addition measured after 15 mins by Dixon/Cornish Bowden method. It counts as cell-based, COS-7. To be noted: read-out: Ki(app). The essentials: (§2)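 Crude protein extract from COS-7 cells transiently transfected with human NPP1 (sonicated, debris cleared at 300g), preincubated 3 min at 37 °C with inhibitor (0, 25, 50, 100 μM) in 1 mM CaCl2, 140 mM NaCl, 5 mM KCl, 50 mM Tris pH 8.5. pnp-TMP (25, 50, 100 μM) added; p-nitrophenol read at 410 nm after 15 min. Ki,app and inhibition type from Dixon and Cornish-Bowden plots, three independent experiments.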

Experiment [4] addresses T1, Ectonucleotide pyrophosphatase/phosphodiesterase family member 1 (Homo sapiens). Description: Competitive inhibition of human NPP1 expressed in COS7 cells assessed as production of p-nitrophenol using pnp-TMP as the substrate preincubated at 25 to 100 uM for 3 mins before substrate addition measured after 15 mins by Dixon/Cornish Bowden method. It is filed as cell-based. The conditions noted are these: COS-7. The essentials: as §2

Experiment [5] has the same target. Description: Inhibition of NPP1 in human HTB-85 cells assessed as production of p-nitrophenol using pnp-TMP at 100 uM measured after 20 mins by spectrophotometry. It is filed as cell-based. The essentials: as §1
Experiment [6] addresses T4, Ectonucleoside triphosphate diphosphohydrolase 1 (Homo sapiens) (UniProt P49961).
T4 sequence (whole entry): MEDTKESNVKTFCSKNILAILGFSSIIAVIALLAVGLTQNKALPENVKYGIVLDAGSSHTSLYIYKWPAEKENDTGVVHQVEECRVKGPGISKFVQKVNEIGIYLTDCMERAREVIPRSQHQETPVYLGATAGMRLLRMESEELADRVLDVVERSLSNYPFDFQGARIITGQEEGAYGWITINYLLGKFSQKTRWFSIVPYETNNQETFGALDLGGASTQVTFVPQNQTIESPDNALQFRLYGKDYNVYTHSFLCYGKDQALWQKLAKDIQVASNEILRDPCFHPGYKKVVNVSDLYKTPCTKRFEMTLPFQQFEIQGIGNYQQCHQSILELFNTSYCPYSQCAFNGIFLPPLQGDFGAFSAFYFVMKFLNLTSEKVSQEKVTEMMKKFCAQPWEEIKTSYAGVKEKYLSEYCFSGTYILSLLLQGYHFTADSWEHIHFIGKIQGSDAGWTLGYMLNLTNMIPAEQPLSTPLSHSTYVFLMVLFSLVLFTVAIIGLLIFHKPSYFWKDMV
Description: Inhibition of human NTPDase1 assessed as amount of inorganic phosphate released using ATP as the substrate preincubated at 100 uM for 3 mins before substrate addition after 15 mins by malachite green reagent method. The essentials: (§3)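 Crude extracts of COS-7 cells transiently transfected with human NTPDase1, -2, -3 or -8, preincubated 3 min at 37 °C in Tris-Ringer medium pH 7.4 with analogue (final 100 μM). Started with 100 μM ATP, stopped after 15 min with malachite green; released Pi read at 630 nm. ATP alone set as 100%. Mean ± SD of 3−6 experiments in triplicate.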

For experiment [7], the target named is T5, Ectonucleoside triphosphate diphosphohydrolase 3 (Homo sapiens) (UniProt O75355).
T5 sequence (whole entry): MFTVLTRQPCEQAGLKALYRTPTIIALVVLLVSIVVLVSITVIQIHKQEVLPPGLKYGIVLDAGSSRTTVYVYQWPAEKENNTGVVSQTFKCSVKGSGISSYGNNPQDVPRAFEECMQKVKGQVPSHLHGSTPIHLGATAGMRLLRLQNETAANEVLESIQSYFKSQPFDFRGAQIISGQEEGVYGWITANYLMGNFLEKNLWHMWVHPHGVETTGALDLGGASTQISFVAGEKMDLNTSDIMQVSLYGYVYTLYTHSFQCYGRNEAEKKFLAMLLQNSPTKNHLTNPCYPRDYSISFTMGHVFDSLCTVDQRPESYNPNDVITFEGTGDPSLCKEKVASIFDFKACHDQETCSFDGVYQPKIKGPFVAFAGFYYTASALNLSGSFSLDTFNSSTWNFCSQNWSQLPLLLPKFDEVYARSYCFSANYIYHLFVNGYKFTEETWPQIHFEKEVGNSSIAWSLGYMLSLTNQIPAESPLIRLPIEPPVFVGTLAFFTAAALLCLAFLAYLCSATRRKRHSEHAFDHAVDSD
Description: Inhibition of human NTPDase3 assessed as amount of inorganic phosphate released using ATP as the substrate preincubated at 100 uM for 3 mins before substrate addition after 15 mins by malachite green reagent method. The gist of the method:
as §3

Experiment [8] addresses T6, Ectonucleoside triphosphate diphosphohydrolase 8 (Homo sapiens) (UniProt Q5MY95).
T6 sequence (whole entry): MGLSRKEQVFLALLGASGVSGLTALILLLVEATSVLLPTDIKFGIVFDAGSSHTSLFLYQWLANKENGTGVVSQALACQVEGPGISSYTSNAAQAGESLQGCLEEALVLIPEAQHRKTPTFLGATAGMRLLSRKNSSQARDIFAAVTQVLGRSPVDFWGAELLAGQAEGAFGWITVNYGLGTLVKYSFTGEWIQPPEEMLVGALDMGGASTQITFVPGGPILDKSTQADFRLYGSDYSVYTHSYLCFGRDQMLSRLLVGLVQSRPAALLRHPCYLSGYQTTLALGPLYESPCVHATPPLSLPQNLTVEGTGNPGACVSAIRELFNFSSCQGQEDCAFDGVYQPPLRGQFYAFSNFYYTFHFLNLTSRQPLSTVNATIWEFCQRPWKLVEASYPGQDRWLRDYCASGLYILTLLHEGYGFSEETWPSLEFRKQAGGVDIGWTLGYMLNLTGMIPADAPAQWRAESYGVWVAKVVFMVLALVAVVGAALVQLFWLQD
Description: Inhibition of human NTPDase8 assessed as amount of inorganic phosphate released using ATP as the substrate preincubated at 100 uM for 3 mins before substrate addition after 15 mins by malachite green reagent method. The essentials: as §3

SMILES strings stand for the structures. The source made the active and inactive calls. The rule behind the calls is not given here.

The inhibition is the change of the read-out against control, counted positive when it falls. For `B[P@](=O)(OC[C@H]1O[C@@H](n2cnc3c(N)ncnc32)[C@H](O)[C@@H]1O)OP(=O)(O)C(Cl)(Cl)P(=O)(O)O`, the results for the inhibition in experiment [1], in experiment [2] and in experiment [5] were 90%, 41% and 41%, respectively. In addition, the Ki in experiment [3] came out at 28 µM. Moreover, in experiment [4], the inhibition result is “Active”.

`B[P@@](=O)(OC[C@H]1O[C@@H](n2cnc3c(N)ncnc32)[C@H](O)[C@@H]1O)OP(=O)(O)C(Cl)(Cl)P(=O)(O)O`: the inhibition turned out to be 90% in experiment [1], 50% in experiment [6], 50% in experiment [7] and 30% in experiment [8]. Also, the Ki in experiment [3] came to 18 µM. Moreover, the inhibition entry in experiment [4] was “Active”.

(Values after ChEMBL document CHEMBL3085721, “Nonhydrolyzable ATP analogues as selective inhibitors of human NPP1: a combined computational/experimental study” (J Med Chem, 2013).)
